Assay results as given in ChEMBL document CHEMBL1212802, “Newly identified antibacterial compounds are topoisomerase poisons in African trypanosomes” (Antimicrob Agents Chemother, 2010).
Activity calls are given as the source filed them.

Assays:
[1] = tested on: Trypanosoma brucei brucei; assay: Antitrypanosomal activity against Trypanosoma brucei brucei MiTat 1.2 strain 427 bloodstream assessed as decrease in topoisomerase 2mt level at 0-100 uM; type: functional, organism-based
In short: (§1)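 Western band depletion: 1.2 × 10^7 cells in medium were exposed to compound for 30 min at 37°C. A portion taken just before lysis was lysed in SDS/DTT sample buffer and run on SDS-PAGE. Blots were probed for c-Myc-tagged topoisomerase IAmt (anti-c-Myc) and for topoisomerase IImt (specific antiserum), with enolase as loading control. Free enzyme was quantitated densitometrically.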

[2] = tested on: Trypanosoma brucei brucei; assay: Inhibition of topoisomerase in Trypanosoma brucei brucei MiTat 1.2 strain 427 bloodstream assessed as enzyme -DNA cleavable complex at 50 uM relative to DMSO
In short: (§2)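 KSDS assay: cells at 10^7/ml in thymidine-free medium were labelled 1 h at 37°C with [3H]thymidine, washed, and treated 30 min at 37°C with DMSO, 500 μM etoposide or compound, in triplicate. Lysates in SDS/EDTA with calf thymus DNA were heated 10 min at 65°C, then KCl-precipitated and washed, and the precipitate was scintillation-counted. Percent trapped DNA = KSDS cpm ÷ TCA-precipitable cpm of untreated cells.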

[3] = tested on: Trypanosoma brucei brucei; assay: Inhibition of mitochondrion topoisomerase 1A in Trypanosoma brucei brucei MiTat 1.2 strain 427 bloodstream assessed as increase in protein-sensitive linear DNA forms at 60-100 uM
In short: (§3)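 Free minicircle profiles: 1.2 × 10^7 cells were exposed to compound for 30 min at 37°C. Cells were lysed in SDS/EDTA buffer with or without proteinase K (2 h, 55°C), then treated with RNase A. DNA was run on 1.5% agarose with ethidium bromide and Southern-blotted with a 32P probe to the conserved 124-bp minicircle sequence. Read by phosphorimaging.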

[4] = tested on: Trypanosoma brucei brucei; assay: Inhibition of mitochondrion topoisomerase 1A in Trypanosoma brucei brucei MiTat 1.2 strain 427 bloodstream assessed as increase in protein-sensitive linear DNA forms at 0-40 uM; in short: as §3
[5] = tested on: Trypanosoma brucei brucei; assay: Inhibition of mitochondrion topoisomerase 1A in Trypanosoma brucei brucei MiTat 1.2 strain 427 bloodstream assessed as protection of linerarizd minicircle from lambda exonuclase at 25.5 uM
In short: (§4)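 Cells were treated 1 h at 37°C, lysed with SDS, and digested with proteinase K and RNase. DNA was phenol-extracted, precipitated and cleaned up. It was then digested with λ exonuclease (glycine-KOH pH 9.4, MgCl2, BSA) or exonuclease III (Bis-Tris-propane pH 7.0, MgCl2, DTT) for 30 min at 37°C. HindIII-linearized pBluescript served as internal control. Minicircles were detected by Southern blot.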

[6] = tested on: Trypanosoma brucei brucei; assay: Inhibition of mitochondrion topoisomerase 1A in Trypanosoma brucei brucei MiTat 1.2 strain 427 bloodstream assessed as protection of linerarizd minicircle from lambda exonuclase at 63 uM; in short: as §4
[7] = tested on: Trypanosoma brucei brucei; assay: Antitrypanosomal activity against Trypanosoma brucei brucei MiTat 1.2 strain 427 bloodstream by acid phosphatase method; type: functional, organism-based
In short: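 Bloodstream cells at 2 × 10^5/ml were given 2× serial dilutions of compound (final DMSO ≤1%), quadruplicate wells, for 20–24 h at 37°C. Motility was checked microscopically. p-Nitrophenyl phosphate in acetate buffer pH 5.5 with Triton X-100 was added for 5 h at 37°C, then A405 was read. Three runs; EC50 from Emax model fit; outliers removed by Chauvenet's criterion.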

[8] = tested on: Trypanosoma brucei brucei; assay: Antitrypanosomal activity against Trypanosoma brucei brucei MiTat 1.2 strain 427 bloodstream assessed as decrease in topoisomerase 1Amt level at 0-120 uM; type: functional, organism-based; in short: as §1
[9] = tested on: Trypanosoma brucei brucei; assay: Inhibition of mitochondrion topoisomerase 1A in Trypanosoma brucei brucei MiTat 1.2 strain 427 bloodstream assessed as protection of linerarizd minicircle from exonuclase 3 at 63 uM; in short: as §4
[10] = tested on: Trypanosoma brucei brucei; assay: Inhibition of topoisomerase in Trypanosoma brucei brucei MiTat 1.2 strain 427 bloodstream assessed as enzyme-DNA cleavable complex at 50 uM (RvB = 2.2 +/- 0.05%); in short: as §2
[11] = tested on: Trypanosoma brucei brucei; assay: Antitrypanosomal activity against Trypanosoma brucei brucei MiTat 1.2 strain 427 bloodstream assessed as decrease in topoisomerase 1Amt level at 0-100 uM; type: functional, organism-based; in short: as §1
Nucleic Acid = assay: Binding affinity to plasmid DNA assessed as DNA unwinding in presence of vaccinia virus topoisomerase 1B by electrophoresis; type: nucleic-acid assay
In short: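 Supercoiled pBluescript, or pBluescript pre-relaxed with E. coli topoisomerase IA (250 ng), was exposed to a range of compound concentrations in 50 mM Tris HCl pH 7.5, 50 mM NaCl, 5 mM MgCl2. Then 1 pM vaccinia topoisomerase IB was added (1 h, 37°C). Reactions were SDS-quenched, run on 1% agarose in Tris-borate-EDTA, and stained with ethidium bromide.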

[12] = tested on: Trypanosoma brucei brucei; assay: Inhibition of mitochondrion topoisomerase 1A in Trypanosoma brucei brucei MiTat 1.2 strain 427 bloodstream assessed as protection of linerarizd minicircle from exonuclase 3 at 25.5 uM; in short: as §4
[13] = tested on: Trypanosoma brucei brucei; assay: Antitrypanosomal activity against Trypanosoma brucei brucei MiTat 1.2 strain 427 bloodstream assessed as decrease in topoisomerase 2mt level at 0-120 uM; type: functional, organism-based; in short: as §1

SMILES | Activity [1] | Ratio [2] | inhibition [3] | inhibition [4] | inhibition [5] | inhibition [6] | EC50 [7] | Activity [8] | inhibition [9] | % DNA in cleavable complexes [10] | Activity [11] | Activity (Nucleic Acid) | inhibition [12] | Activity [13]
CN(C)CCc1cc2c(c3c1ccc1ccccc13)OCO2 | Active | 0.86 | inactive | Active | inactive | inactive | 6.3 µM | inactive | Active | 1.9% | inactive | Dose-dependent effect | Active | Active
O=c1c2cccc3c2c(nn1CN1CCCCC1)-c1ccccc1-3 | Active | 0.77 | inactive | Active | inactive | inactive | 16.9 µM | inactive | Active | 1.7% | inactive | Dose-dependent effect | Active | Active
